Experimental data pooled from the literature.
Target: Focal adhesion kinase 1 (PTK2, Homo sapiens, UniProt Q05397)

| Structure (SMILES) | assay | setting | measurement | value |
| --- | --- | --- | --- | --- |
| CN(c1nccc(-c2cnn3ncccc23)n1)C1CC1 | cell-free assay | 1 µM | remaining signal | 100% |
| O=c1nc(-c2ccccn2)sc2ccccc12 | binding, competition with immobilised ligand | 1 µM | remaining binding | 90% |
| Cc1cnc(NC2CCOCC2)nc1-n1cnc(C(=O)NC(CN)c2cc(F)cc(Cl)c2)c1 (stereo not drawn) | enzyme activity, inhibitor, radiometric | 1 µM | remaining activity | 102% |
| Cc1ccc(C(=O)NCc2ccsc2)cc1C#Cc1cn(C(C)C)c2ncnc(N)c12 | enzyme activity, inhibitor | 1 µM | activity vs control | 79% |
| COc1cc(-c2cc(-c3ccc(N4CCNCC4)cc3)cnc2C)cc(OC)c1OC | enzyme activity, inhibitor | 1 µM | inhibition | 16% |
| CNC(=O)c1cc(Oc2ccc(NC(=O)Nc3ccc(Cl)c(C(F)(F)F)c3)cc2)ccn1 | cell-free assay | 0.5 µM | remaining signal | 102% |
| Nc1ncnc2occ(-c3ccc(NC(=O)Nc4cc(C(F)(F)F)ccc4F)cc3)c12 | cell-free assay, inhibitor | 20 µM | remaining signal | 0.1% |
| CCS(=O)(=O)c1cc2cc(C[C@](O)(CC(C)(C)c3ccc(F)cc3C(N)=O)C(F)(F)F)[nH]c2cn1 | cell-free assay, competition with immobilised ligand | 1 µM | remaining binding | 97% |
| c1nc2c(Nc3ccc4c(c3)OCCO4)nc(Nc3ccc4c(c3)OCCO4)nc2[nH]1 | enzyme activity, inhibitor | 10 µM | activity vs control | 58% |
| CCOC(=O)c1cc2cc(-c3cc(C(=O)NCc4ccc(C(=O)O)cc4)nn3C)ccc2[nH]1 | cell-free assay, competition with immobilised ligand | 0.1 µM | remaining binding | 94% |
| N[C@@H]1CCN(c2nccc(-c3cnn4ncccc34)n2)C1 | cell-free assay | 1 µM | remaining signal | 97% |
| COc1cc2nccc(Oc3ccc(NC(=O)c4c5n(n(-c6ccc(F)cc6)c4=O)CCCC5)cc3)c2cc1OC | enzyme activity, inhibitor | 0.1 µM | inhibition | -10% |
| O=S(=O)(NC1CCC(c2cc(F)ccc2F)(S(=O)(=O)c2ccc(Cl)cc2)CC1)C(F)(F)F (stereo not drawn) | cell-free assay, competition with immobilised ligand | 1 µM | remaining binding | 90% |
| CC(C)(O)[C@H]1CC[C@H](Nc2ccc3ncc(-c4cccc(C(F)(F)F)c4)n3n2)CC1 | enzyme activity, inhibitor | 1 µM | remaining activity | 83.5% |
| CCCS(=O)(=O)Nc1ccc(F)c(C(=O)c2c[nH]c3ncc(-c4ccc(Cl)cc4)cc23)c1F | enzyme activity, inhibitor | 1 µM | inhibition | < 10% |
| F[C@@H]1CCN(c2nccc(-c3cnn4ncccc34)n2)C1 | cell-free assay | 1 µM | remaining signal | 100% |
| COc1cc2ncnc(Nc3ccc(Oc4ccccc4)cc3C)c2cc1OC | enzyme activity, inhibitor | 1 µM | inhibition | 5% |
| N#CC1(c2ccccn2)CCN(Cc2cc(C(=O)N3CCCC3)c(=O)n3ccccc23)CC1 | cell-free assay, competition with immobilised ligand | 1 µM | remaining binding | 89% |
| CN1CC(Oc2cnc(C#N)cc2-c2ccn3nc(NC(=O)C4CC4)cc3c2)C1 | enzyme activity, inhibitor | 1 µM | inhibition | 1% |
| O=C(Nc1cnn(-c2csc(C(=O)NC3COC3)c2)c1)Nc1c(F)cccc1Cl | enzyme activity, inhibitor | 5 µM | remaining activity | 89% |
| CC1=C(C#N)C(c2ccc3c(c2)c(NC(=O)c2ccccc2C)nn3C)C(C#N)=C(C)N1 | cell-free assay, competition with immobilised ligand | 1 µM | remaining binding | 94% |
| Cc1ccc(Nc2nccc(N(C)c3ccc4c(C)n(C)nc4c3)n2)cc1S(N)(=O)=O | enzyme activity, inhibitor | 10 µM | inhibition | 73% |
| N#CCCc1ccc2c(c1)-c1[nH]c3ccc([N+](=O)[O-])cc3c1CC(=O)N2 | cell-free assay | 0.5 µM | remaining signal | 82.2% |
| O=C(CSc1nc2nccnc2c(=O)n1CCc1ccccc1)Nc1nccs1 | enzyme activity, inhibitor | 10 µM | inhibition | 6% |
| C[C@H](c1ccnc(Nc2nc3ccc(-c4cc(N(C)C)ncn4)cc3[nH]2)c1)N1CCN(C(=O)CC(F)(F)F)CC1 | cell-free assay, competition with immobilised ligand | 0.1 µM | remaining binding | 100% |
| Cc1[nH]c(/C=C2\C(=O)Nc3ccc(F)cc32)c(C)c1C(=O)N[C@H]1CCN(C(=O)N(C)C)C1 | enzyme activity, inhibitor | 1 µM | remaining activity | 27% |
| Nc1nc(Nc2ccc(S(N)(=O)=O)cc2)nn1C(=O)c1c(F)cccc1F | cell-free assay | 0.5 µM | remaining signal | 95.5% |
| Cc1ccc(NC(=O)c2ccc(CN3CCN(C)CC3)cc2)cc1Nc1nccc(-c2cncc(-c3oncc3C)c2)n1 | enzyme activity, inhibitor | 0.5 µM | remaining activity | ≤ 50% |
| COCCOc1nc(-c2ccc(Cl)nc2)nc2c1CN(C(=O)c1ncn3ccccc13)CC2 | cell-free assay, competition with immobilised ligand | 0.1 µM | remaining binding | 99% |
| CC(C)(C)c1nc2c(s1)c1nc(N)ncc1c1ccc(NS(=O)(=O)c3c(F)cccc3F)c(F)c12 | enzyme activity, inhibitor, radiometric | 1 µM | remaining activity | 99% |
